Bioassay records deposited in PubChem by Johns Hopkins Ion Channel Center.
Shown are actives, neighbours in structure and some others; about 3.5% of the full set was active somewhere.
RGS4 block: human RGS4 inhibition; HEK293 M3R/RGS4 inducible, Fluo-4 calcium flux; active compounds read high; triggered by carbachol at its EC20; B-score at 10 µM; hit rate 0.45% among 310,000; AID 463165;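 active = B-score, a plate-corrected calcium signal, over three deviations above library mean, with baseline fluorescence within five deviations of library mean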;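 note: RGS4 expression induced by doxycycline in cells with stable M3 receptor; B-score is computed from the integrated fluorescence ratio over baseline after carbachol; higher B-score means a larger calcium signal and so more RGS4 inhibition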
Target sequence (P49798 whole entry, looked up): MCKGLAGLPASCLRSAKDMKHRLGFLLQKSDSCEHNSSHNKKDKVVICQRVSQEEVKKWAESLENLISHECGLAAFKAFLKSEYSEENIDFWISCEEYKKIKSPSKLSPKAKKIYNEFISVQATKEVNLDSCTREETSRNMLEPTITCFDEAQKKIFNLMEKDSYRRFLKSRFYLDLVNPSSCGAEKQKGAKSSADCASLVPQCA
MrgX1 PAM: human MrgX1 positive allosteric modulation, primary screen. Q96LB2. MrgX1-HEK293, Fluo-4 calcium flux, FDSS; active compounds read high. B-score at 10 µM. hit rate 0.63% among 310,000. AID 588675;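 active = plate-corrected calcium response at least 3 library SD above typical, normal starting fluorescence, not activating the receptor alone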;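 note: compound read alongside a low EC10 to EC30 dose of BAM8-22 agonist; peak minus trough fluorescence over baseline measured at the second addition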
Target sequence (Q96LB2 whole entry, looked up): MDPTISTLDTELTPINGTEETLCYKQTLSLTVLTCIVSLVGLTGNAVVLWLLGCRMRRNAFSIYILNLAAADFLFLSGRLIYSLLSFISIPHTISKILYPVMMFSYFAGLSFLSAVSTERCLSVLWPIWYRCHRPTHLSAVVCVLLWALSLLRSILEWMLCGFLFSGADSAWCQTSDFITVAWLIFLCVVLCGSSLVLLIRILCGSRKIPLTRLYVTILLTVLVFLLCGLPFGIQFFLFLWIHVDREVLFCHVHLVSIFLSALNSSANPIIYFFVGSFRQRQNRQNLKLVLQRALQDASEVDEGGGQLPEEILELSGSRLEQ
MrgX1 ag: agonists of human MrgX1 receptor. Q96LB2. MrgX1-HEK293 cells, Fluo-4 calcium fluorescence, agonist mode; active compounds read high. B-score at 10 µM. hit rate 0.44% among 310,000;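 active = calcium response B-score plate-corrected fluorescence ratio at least 3 library SD, with starting fluorescence B-score inside 5 SD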
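Material: MrgX1-expressing HEK293 cells / Dosing: compound as first of three additions / Incubation: overnight seeding, then 1 h dark dye loading / Signal: Fluo-4 NW calcium fluorescence / Evaluation: B-scored fluorescence response ratio / Benchmarks: positive and negative control wells on each plate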
MrgX1 antagonist: antagonists of human MrgX1 receptor; Q96LB2; MRGX1-HEK293 calcium flux, Fluo-4, BAM8-22 antagonism; active compounds read low; B-score at 10 µM; hit rate 1.3% among 310,000;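 active = calcium-response B-score plate-corrected more than 3 library SD below zero, starting fluorescence within 5 deviations, no agonist response on first addition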;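 note: peak minus trough fluorescence over baseline after final BAM8-22 challenge near maximal dose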
RGS4 pot: potentiators or activators of RGS4. hit rate 0.92% among 310,000. HEK293 M3R/inducible RGS4, carbachol calcium flux Fluo4; active compounds read low. AID 463111. B-score at 10 µM;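 active = B-score of the integrated calcium signal more than 4 SD below the library mean, with starting fluorescence not abnormally high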;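 note: negative B-score means reduced calcium response which marks RGS4 activation or potentiation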
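Assay system: HEK293 FlpIn-TREx cells, stable M3R, doxycycline-inducible RGS4 / Probe or stimulus: carbachol, ECmax concentration / Times: overnight RGS4 induction, 30 min dye load 37 °C, 20 min compound RT / Signal: kinetic calcium fluorescence imaging with Fluo4-AM dye, 2 µM / Measure: Agonist-evoked peak-minus-minimum fluorescence over baseline, integrated ratio, B score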
MrgX1 antag conf: reconfirmed antagonist of human MrgX1 receptor signaling | MrgX1-HEK293, BAM8-22 calcium flux, Fluo-4; active compounds read low | hit rate 19% among 2,300 | remaining BAM8-22 calcium response % of control (active compounds read low), % at 10 µM | shares compounds with MrgX1 antagonist;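 active = remaining agonist calcium response no higher than 100% minus 3 SD of agonist-only control wells, with starting fluorescence near control levels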;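 note: agonist BAM8-22 given at a near maximal EC90 to ECmax level; peak minus minimum fluorescence divided by baseline after agonist addition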
HEK293 Ca flux: MrgX1 antagonist counter-screen hit in parental HEK293 cells | shares compounds with MrgX1 antagonist | Fluo-4 calcium fluorescence, FDSS | fluorescence ratio F(max-min)/F0 at 10 µM | hit rate 2% among 4,000 | AID 624111;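 active = duplicate-averaged calcium fluorescence ratio at least three times the standard deviation of buffer wells, a nonspecific response in parental cells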
HEK293 Ca counter: counter-screen for MrgX1 allosteric activators: effect in parental HEK293 cells; shares compounds with MrgX1 antagonist; parental HEK293 calcium flux, Fluo-4 fluorescence ratio; active compounds read high; AID 624114; hit rate 0.4% among 4,000; fluorescence ratio F(max-min)/F0 at 10 µM;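 active = calcium fluorescence ratio, averaged over duplicates, at least 3 SD of the buffer-well ratio, meaning a nonspecific response in receptor-free cells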;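 note: untransfected parental HEK293 lacking MrgX1 used as counterscreen for MrgX1 allosteric activators; fluorescence change taken during the second addition on a kinetic imager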
HEK293 Ca cntr2: activity in parental HEK293 cells lacking MrgX1 receptor; shares compounds with MrgX1 antagonist; Fluo-4 calcium fluorescence (FDSS); active compounds read high; fluorescence ratio F(max-min)/F0 at 10 µM; hit rate 8.7% among 4,000; AID 624115;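 active = calcium fluorescence ratio at least three times the spread of buffer wells, meaning a non-specific response in parental cells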
Of the large screens only hits and unclear results are named; the others gave an inactive call (follow-up assays come after a bar, where shown).

Cc1cccc[n+]1CCCCCCCCCC[n+]1ccccc1C	none
O=C(NCC1OCCCN1S(=O)(=O)c1cc(F)ccc1F)C(=O)NC1CCCC1 (stereo unspecified)	none
C[C@]12CCC[C@H](O1)c1c(cc3c(c1O)C(=O)c1c(O)cc(O)cc1C3=O)O2	MrgX1 antagonist -7.6 | MrgX1 antag conf inactive | HEK293 Ca flux 0.64 | HEK293 Ca counter inactive | HEK293 Ca cntr2 inactive
CCOC(=O)c1cc2c(ccn2C)n1CC(=O)N(Cc1ccccc1)c1ccccc1	none
CN(CCO)c1c2c(nc3cc(-c4cccc(F)c4)nn13)CCCC2	MrgX1 antagonist -9.6 | MrgX1 antag conf inactive | HEK293 Ca flux inactive | HEK293 Ca counter inactive | HEK293 Ca cntr2 inactive
Cc1ccc(S(=O)(=O)N2CCCCC2)cc1C(=O)N(CCc1ccccc1)Cc1ccccc1	none
CCCOCC1CC(CCc2nc(=S)[nH][nH]2)C(=O)O1 (stereo unspecified)	MrgX1 antagonist -5.3 | MrgX1 antag conf inactive | HEK293 Ca flux inactive | HEK293 Ca counter inactive | HEK293 Ca cntr2 inactive
Cn1c(=O)c2c(ncn2CC(=O)OCC(=O)Nc2cccc(Cl)c2)n(C)c1=O	none
COC(=O)Oc1cncc(C(=O)O)c1	MrgX1 antagonist -5.2 | MrgX1 antag conf inactive | HEK293 Ca flux inactive | HEK293 Ca counter inactive | HEK293 Ca cntr2 inactive
CCN(CC(=O)Nc1c(F)cccc1F)C(=O)COc1cccc2c1OC(C)(C)C2	MrgX1 antagonist -5.4 | MrgX1 antag conf inactive | HEK293 Ca flux inactive | HEK293 Ca counter inactive | HEK293 Ca cntr2 inactive
O=C(CNc1ccccc1OC(F)F)N1CCc2ccccc21	none
Cc1ccc(S(=O)(=O)NNC(=O)C(O)(c2ccccc2)c2ccccc2)cc1	none
COc1ccc(-c2csc(NC(=O)C3CCN(c4ncnc5sc(C)c(C)c45)CC3)n2)cc1OC	MrgX1 antagonist -6 | MrgX1 antag conf 79.3% | HEK293 Ca flux inactive | HEK293 Ca counter inactive | HEK293 Ca cntr2 inactive
CCOc1cc(/C=C2\C(=N)N3N=C(S(=O)(=O)CC)SC3=NC2=O)ccc1OC(=O)c1ccco1	none
CCOC(=O)c1c(-c2ccc(C)o2)csc1NC(=O)CN1CCCCC1	none
O=C(NCC1CCCN1S(=O)(=O)c1ccccc1)C(=O)NC1CC1 (stereo unspecified)	MrgX1 antagonist -4.6 | MrgX1 antag conf inactive | HEK293 Ca flux inactive | HEK293 Ca counter inactive | HEK293 Ca cntr2 inactive
COc1ccc(Cl)cc1NC(=O)c1nnn(CC(=O)Nc2ccc(C)c(C)c2)c1N	none
O=C(Nc1ccc(N2C(=O)C3C4C=CC(C4)C3C2=O)cc1)Nc1nncs1 (stereo unspecified)	MrgX1 antagonist -4.6 | MrgX1 antag conf inactive | HEK293 Ca flux inactive | HEK293 Ca counter inactive | HEK293 Ca cntr2 inactive
Cc1c(C(=O)OCCOc2ccccc2)[nH]c2c1C(=O)CCC2	MrgX1 antagonist -5.15 | MrgX1 antag conf 66.9% | HEK293 Ca flux inactive | HEK293 Ca counter inactive | HEK293 Ca cntr2 inactive
O=C(Nc1ccncc1)Nc1ccncc1	none
CCn1c(=O)n(CCc2ccccc2)c(=O)c2c3c(sc21)CCCC3	none
Cc1nc2nc(C)c(CCC(=O)N3CCOCC3)c(C)n2n1	MrgX1 antagonist -5.3 | MrgX1 antag conf inactive | HEK293 Ca flux inactive | HEK293 Ca counter inactive | HEK293 Ca cntr2 68
O=C(Nc1ccc(CN2CCOCC2)cc1)c1ccc(Cl)cc1	none
Nc1ccc(-c2nc(-c3ccccc3)nc3ccccc23)cc1	none
CCOC(=O)C1(CC2CCCCO2)CCN(Cc2ccc(OC)cc2F)CC1 (stereo unspecified)	none
Cc1cc2c(cc1S(=O)(=O)Nc1ccc(OC(F)(F)F)cc1)OCC(=O)N2	none
O=C(CCc1ccccc1)NC1CCSC1=O (stereo unspecified)	MrgX1 antagonist -6.1 | MrgX1 antag conf inactive | HEK293 Ca flux inactive | HEK293 Ca counter inactive | HEK293 Ca cntr2 inactive
CC(=O)NNS(=O)(=O)c1scc(S(=O)(=O)c2ccc(Cl)cc2)c1C	none
COC(=O)[C@@H]1C[C@@]2(Br)c3ccccc3N(S(=O)(=O)c3ccccc3)[C@H]2N1C(=O)OC	MrgX1 antagonist -6 | MrgX1 antag conf inactive | HEK293 Ca flux inactive | HEK293 Ca counter inactive | HEK293 Ca cntr2 61
COc1ccccc1N=Cc1c(C)c(C#N)c2[nH]c3ccccc3n2c1=O	MrgX1 antagonist -6.21 | MrgX1 antag conf inactive | HEK293 Ca flux inactive | HEK293 Ca counter inactive | HEK293 Ca cntr2 inactive
CS(=O)(=O)N(CC(=O)N1CCN(c2cccc(Cl)c2)CC1)C1CCCCC1	none
Cc1cc(Oc2ccccc2)nc(-c2ccccc2)n1	MrgX1 antagonist -4.5 | MrgX1 antag conf inactive | HEK293 Ca flux inactive | HEK293 Ca counter inactive | HEK293 Ca cntr2 inactive
CC1CC(C)CN(C(=S)Nc2ccc(SC(F)F)cc2)C1 (stereo unspecified)	MrgX1 antagonist -4.99 | MrgX1 antag conf inactive | HEK293 Ca flux inactive | HEK293 Ca counter inactive | HEK293 Ca cntr2 inactive
CCCc1cc(=O)n2[nH]c(NCc3ccccc3Cl)nc2n1	none
O=C(CSc1nnc(-c2ccc(F)cc2)o1)N1CCCC1	none
CON(C)c1nc(C2CCCCC2)c2cc(C)ccc2n1	none
O=C(O)c1cc(-c2ccc(Cl)cc2)n(-c2cccc(Cl)c2)n1	none
CC(C)(C)c1ccc(C(=O)N2CCN(C(=O)c3ccco3)CC2)cc1	none
O=C(c1ccc2c(c1)OCO2)N1CCC(Cc2ccccc2)CC1	none
C#CCOCCOCCOCCNc1nc(N2CCOCC2)nc(N2CCN(C(=O)CCCCCCCCCCNC(=O)[C@@H]([C@H](C)CC)n3cc(CCCCCN)nn3)CC2)n1	none (no result: RGS4 block, RGS4 pot)
Cc1cc(NCc2ccco2)n2ncnc2n1	MrgX1 antagonist -7.12 | MrgX1 antag conf inactive | HEK293 Ca flux inactive | HEK293 Ca counter inactive | HEK293 Ca cntr2 inactive
CCN(CC)CCn1c2c(c(SCC(=O)Nc3ccc(F)c(F)c3)nc1=O)CCC2	MrgX1 antagonist -9.54 | MrgX1 antag conf inactive | HEK293 Ca flux inactive | HEK293 Ca counter inactive | HEK293 Ca cntr2 inactive
Cc1cc(C)cc(-n2ncc3c2CCCC3NC(=O)CN2CCCCC2=O)c1 (stereo unspecified)	MrgX1 antagonist -8.32 | MrgX1 antag conf inactive | HEK293 Ca flux inactive | HEK293 Ca counter inactive | HEK293 Ca cntr2 inactive
CCOC(=O)CN1C(=O)C(C)(C)Oc2ccc(C(=O)NC(C)(C)CC)cc21	MrgX1 antagonist -5.3 | MrgX1 antag conf inactive | HEK293 Ca flux inactive | HEK293 Ca counter inactive | HEK293 Ca cntr2 inactive
